IC50 data for two compounds are collected here from ChEMBL document CHEMBL5257161, “Mycobacterium tuberculosis CitA activity is modulated by cysteine oxidation and pyruvate binding” (RSC Med Chem, 2023).

The experiment concerns the target T1, Putative citrate synthase 2 (Mycobacterium tuberculosis, UniProt P9WPD3).
T1 sequence (P9WPD3 whole entry): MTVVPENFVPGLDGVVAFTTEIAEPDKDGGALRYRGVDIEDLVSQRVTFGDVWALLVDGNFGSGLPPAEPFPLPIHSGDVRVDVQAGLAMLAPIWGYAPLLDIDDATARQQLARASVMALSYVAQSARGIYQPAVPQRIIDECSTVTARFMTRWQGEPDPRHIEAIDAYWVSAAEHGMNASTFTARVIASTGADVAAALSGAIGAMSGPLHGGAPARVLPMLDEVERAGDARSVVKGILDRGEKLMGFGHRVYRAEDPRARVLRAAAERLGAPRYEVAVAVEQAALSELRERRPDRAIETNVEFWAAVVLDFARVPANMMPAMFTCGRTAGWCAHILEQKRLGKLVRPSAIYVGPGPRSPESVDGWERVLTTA
Put plainly: Inhibition of Mycobacterium tuberculosis CitA expressed in Escherichia coli cell by UV spectrophotometric based analysis. The method, boiled down:
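Michael acceptor compounds were added directly to the DTNB/OAA/AcCoA reaction with 10 nM CitA in 50 mM Tris pH 8.0 at 25 °C, read at 412 nm. The screen used 20 μM compound. Dose–response data were fitted to the Hill equation for apparent IC50. A control measured how fast the compounds react with reaction components.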

The term IC50 denotes the concentration that gives 50% inhibition. Low values mean greater potency in that assay, high ones weaker potency in that assay. For the compound `C=C1CC2(OC1=O)C(=O)Nc1ccc(I)cc12` (configuration not stated), half-maximal inhibition (IC50) required 6.6 µM. This lies in the single-digit micromolar range.
In the case of `C=C1C(=O)OC2(C(=O)Nc3ccccc32)C1c1ccccc1` (configuration not stated), the midpoint of inhibition, the IC50, lay at 10.9 µM.
